The subject of one test is HCT-116. Briefly: Cytotoxicity against human HCT116 cells assessed as cell viability by WST-1 reduction assay. It is filed as cell-based. An outline of the steps:
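Cytotoxicity was measured in an HCT-116 cell proliferation assay as reduction of WST-1 reagent. Values are the mean of at least three experiments.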
In general terms: Tetrazolium assays rely on reduction of a dye to a coloured formazan, in cell work by metabolically active cells.

Test [1] has as its target MAP kinase-interacting serine/threonine-protein kinase 1 (Homo sapiens, UniProt Q9BUB5). Put plainly: Competitive binding affinity to MKNK1 (unknown origin) at 10 uM in presence of ATP relative to control.
In test [2] the test system is Mast/stem cell growth factor receptor Kit (Homo sapiens), P10721 [V559D,V654A]. Put plainly: Competitive binding affinity to KIT V559D/V654A double mutant (unknown origin) at 10 uM in presence of ATP relative to control. The essentials: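 In vitro ATP-site competition binding assay, part of profiling against a diverse panel of 128 kinases. Each compound was tested at a single concentration of 10 µM. Kinome selectivity was summarized as S15 selectivity scores.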
Chain of Mast/stem cell growth factor receptor Kit (Homo sapiens), P10721 [V559D,V654A] (P10721 whole entry V559D/V654A): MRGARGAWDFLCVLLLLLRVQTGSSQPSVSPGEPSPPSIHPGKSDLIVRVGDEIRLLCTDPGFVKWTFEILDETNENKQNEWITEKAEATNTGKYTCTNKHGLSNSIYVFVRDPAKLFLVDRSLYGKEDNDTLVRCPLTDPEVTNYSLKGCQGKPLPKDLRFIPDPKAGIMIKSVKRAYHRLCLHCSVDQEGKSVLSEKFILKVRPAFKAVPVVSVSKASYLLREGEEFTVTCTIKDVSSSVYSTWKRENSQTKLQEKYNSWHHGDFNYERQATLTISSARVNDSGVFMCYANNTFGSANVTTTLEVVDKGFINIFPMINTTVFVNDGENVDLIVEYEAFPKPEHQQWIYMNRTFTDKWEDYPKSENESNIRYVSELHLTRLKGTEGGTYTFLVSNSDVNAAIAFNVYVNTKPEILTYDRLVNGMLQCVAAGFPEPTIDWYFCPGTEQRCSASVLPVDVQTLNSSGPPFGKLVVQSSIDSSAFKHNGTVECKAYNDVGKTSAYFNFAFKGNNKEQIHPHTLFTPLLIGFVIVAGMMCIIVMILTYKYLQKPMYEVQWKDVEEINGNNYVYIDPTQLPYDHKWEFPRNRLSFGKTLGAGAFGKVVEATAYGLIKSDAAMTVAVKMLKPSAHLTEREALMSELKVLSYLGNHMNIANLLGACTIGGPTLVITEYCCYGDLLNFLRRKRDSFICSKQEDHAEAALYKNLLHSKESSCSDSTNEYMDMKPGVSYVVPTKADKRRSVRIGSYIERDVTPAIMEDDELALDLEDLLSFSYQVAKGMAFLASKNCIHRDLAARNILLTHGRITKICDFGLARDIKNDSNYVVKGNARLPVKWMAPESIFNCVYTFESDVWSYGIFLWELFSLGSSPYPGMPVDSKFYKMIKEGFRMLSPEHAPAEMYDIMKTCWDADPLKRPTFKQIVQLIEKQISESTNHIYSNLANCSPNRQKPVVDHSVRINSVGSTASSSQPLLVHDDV

Test [3] has as its system Mast/stem cell growth factor receptor Kit (Homo sapiens), P10721 [D816V]. Briefly: Competitive binding affinity to KIT D816V mutant (unknown origin) at 10 uM in presence of ATP relative to control.
Test [4] deals with T1, Tyrosine-protein kinase JAK3 (Homo sapiens) (UniProt P52333).
T1 sequence (whole entry): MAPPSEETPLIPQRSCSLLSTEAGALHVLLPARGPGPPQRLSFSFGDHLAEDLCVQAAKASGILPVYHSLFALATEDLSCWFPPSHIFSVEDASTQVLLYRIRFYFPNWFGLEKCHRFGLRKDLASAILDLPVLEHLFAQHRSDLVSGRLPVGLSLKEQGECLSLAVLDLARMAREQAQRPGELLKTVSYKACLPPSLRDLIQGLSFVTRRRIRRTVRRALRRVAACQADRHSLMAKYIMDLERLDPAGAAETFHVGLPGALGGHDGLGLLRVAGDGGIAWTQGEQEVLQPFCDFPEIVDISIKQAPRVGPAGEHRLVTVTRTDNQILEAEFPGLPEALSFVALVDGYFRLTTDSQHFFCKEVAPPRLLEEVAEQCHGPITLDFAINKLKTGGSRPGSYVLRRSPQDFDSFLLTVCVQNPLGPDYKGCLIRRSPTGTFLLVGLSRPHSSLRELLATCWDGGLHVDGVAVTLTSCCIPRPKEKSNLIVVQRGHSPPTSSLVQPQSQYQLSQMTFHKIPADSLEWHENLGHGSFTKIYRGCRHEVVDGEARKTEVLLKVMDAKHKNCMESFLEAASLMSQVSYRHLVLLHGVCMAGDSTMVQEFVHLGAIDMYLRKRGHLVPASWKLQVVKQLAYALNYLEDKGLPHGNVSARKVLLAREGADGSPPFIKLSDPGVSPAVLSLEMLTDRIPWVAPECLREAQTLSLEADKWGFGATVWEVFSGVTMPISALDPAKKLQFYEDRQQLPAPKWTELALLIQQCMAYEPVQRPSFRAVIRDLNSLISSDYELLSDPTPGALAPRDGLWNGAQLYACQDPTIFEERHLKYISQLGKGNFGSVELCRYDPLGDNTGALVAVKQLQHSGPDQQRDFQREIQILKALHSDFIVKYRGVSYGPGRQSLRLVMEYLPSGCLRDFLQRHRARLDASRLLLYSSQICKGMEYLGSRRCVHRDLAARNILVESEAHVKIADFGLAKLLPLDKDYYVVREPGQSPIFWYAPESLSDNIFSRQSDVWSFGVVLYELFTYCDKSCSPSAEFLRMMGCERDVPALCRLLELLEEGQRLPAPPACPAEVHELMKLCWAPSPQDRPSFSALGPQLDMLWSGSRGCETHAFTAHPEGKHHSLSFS
Briefly: Competitive binding affinity to JAK3 kinase domain 2 (unknown origin) at 10 uM in presence of ATP relative to control.

Test [5] concerns the target T2, Serine/threonine-protein kinase Chk1 (Homo sapiens) (UniProt O14757).
T2 sequence (whole entry): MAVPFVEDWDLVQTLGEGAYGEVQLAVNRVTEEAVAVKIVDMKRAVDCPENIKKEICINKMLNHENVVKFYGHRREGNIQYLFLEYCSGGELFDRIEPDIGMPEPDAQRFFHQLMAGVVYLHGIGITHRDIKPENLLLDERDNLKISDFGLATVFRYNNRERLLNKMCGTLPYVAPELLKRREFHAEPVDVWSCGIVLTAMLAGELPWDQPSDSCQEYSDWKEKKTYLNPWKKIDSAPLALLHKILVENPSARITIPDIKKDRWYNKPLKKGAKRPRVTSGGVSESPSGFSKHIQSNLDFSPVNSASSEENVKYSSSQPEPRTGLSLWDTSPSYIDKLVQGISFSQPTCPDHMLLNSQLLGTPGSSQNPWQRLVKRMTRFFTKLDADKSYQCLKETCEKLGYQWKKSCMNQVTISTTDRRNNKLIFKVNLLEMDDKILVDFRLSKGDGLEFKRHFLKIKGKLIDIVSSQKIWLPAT
Put plainly: Competitive binding affinity to CHEK1 (unknown origin) at 10 uM in presence of ATP relative to control.

The target of test [6] is Cyclin-dependent kinase 3 (Homo sapiens) (UniProt Q00526). Briefly: Competitive binding affinity to CDK3 (unknown origin) at 10 uM in presence of ATP relative to control.
Chain of Cyclin-dependent kinase 3 (Homo sapiens) (Q00526 whole entry, looked up): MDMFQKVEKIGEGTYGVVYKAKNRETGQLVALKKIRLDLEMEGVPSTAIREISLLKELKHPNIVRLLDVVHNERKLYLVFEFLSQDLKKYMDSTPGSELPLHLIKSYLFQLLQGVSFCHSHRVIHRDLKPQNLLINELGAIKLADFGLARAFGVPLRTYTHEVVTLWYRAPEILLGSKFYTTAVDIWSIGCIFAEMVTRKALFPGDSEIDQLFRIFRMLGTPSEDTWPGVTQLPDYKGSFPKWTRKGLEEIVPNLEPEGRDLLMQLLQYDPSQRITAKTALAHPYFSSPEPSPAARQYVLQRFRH
The target in test [7] is Tyrosine-protein kinase receptor Tie-1 (Homo sapiens) (UniProt P35590). Briefly: Competitive binding affinity to TIE1 (unknown origin) at 10 uM in presence of ATP relative to control.
Chain of Tyrosine-protein kinase receptor Tie-1 (Homo sapiens) (P35590 whole entry, the tested form may be a part): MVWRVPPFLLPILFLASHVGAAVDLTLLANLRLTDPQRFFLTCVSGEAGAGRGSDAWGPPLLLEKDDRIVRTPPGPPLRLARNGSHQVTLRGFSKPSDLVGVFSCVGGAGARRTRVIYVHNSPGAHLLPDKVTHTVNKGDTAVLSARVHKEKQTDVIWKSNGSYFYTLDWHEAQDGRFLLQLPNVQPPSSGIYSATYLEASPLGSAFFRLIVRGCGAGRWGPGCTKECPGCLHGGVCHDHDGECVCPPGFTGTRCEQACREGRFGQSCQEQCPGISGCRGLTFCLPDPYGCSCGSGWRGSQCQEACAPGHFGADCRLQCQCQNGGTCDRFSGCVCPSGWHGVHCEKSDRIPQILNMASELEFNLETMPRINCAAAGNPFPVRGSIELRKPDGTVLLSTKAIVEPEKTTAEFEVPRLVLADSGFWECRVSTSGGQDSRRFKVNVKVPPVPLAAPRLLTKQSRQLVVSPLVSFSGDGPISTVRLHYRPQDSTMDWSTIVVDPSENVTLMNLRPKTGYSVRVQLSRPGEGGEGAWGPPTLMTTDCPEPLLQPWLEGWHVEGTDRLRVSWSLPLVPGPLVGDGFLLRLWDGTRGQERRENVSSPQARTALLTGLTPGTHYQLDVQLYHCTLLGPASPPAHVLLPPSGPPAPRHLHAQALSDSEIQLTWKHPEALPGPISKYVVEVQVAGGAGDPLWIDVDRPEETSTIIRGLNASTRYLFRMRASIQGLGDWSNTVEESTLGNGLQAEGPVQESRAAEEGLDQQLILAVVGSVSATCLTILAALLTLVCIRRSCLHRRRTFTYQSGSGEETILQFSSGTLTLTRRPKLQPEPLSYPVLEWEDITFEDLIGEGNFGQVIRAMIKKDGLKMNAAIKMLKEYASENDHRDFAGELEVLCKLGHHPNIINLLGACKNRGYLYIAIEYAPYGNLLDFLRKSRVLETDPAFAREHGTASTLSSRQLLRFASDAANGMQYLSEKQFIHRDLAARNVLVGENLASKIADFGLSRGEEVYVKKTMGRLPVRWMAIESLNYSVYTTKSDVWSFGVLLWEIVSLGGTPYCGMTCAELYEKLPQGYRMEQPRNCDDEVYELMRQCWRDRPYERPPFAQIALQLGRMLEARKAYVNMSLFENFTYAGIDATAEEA
The target of test [8] is Ribosomal protein S6 kinase alpha-2 (Homo sapiens) (UniProt Q15349). Briefly: Competitive binding affinity to RPS6KA2 kinase domain 2 (unknown origin) at 10 uM in presence of ATP relative to control.
Chain of Ribosomal protein S6 kinase alpha-2 (Homo sapiens) (Q15349 whole entry, the tested form may be a part): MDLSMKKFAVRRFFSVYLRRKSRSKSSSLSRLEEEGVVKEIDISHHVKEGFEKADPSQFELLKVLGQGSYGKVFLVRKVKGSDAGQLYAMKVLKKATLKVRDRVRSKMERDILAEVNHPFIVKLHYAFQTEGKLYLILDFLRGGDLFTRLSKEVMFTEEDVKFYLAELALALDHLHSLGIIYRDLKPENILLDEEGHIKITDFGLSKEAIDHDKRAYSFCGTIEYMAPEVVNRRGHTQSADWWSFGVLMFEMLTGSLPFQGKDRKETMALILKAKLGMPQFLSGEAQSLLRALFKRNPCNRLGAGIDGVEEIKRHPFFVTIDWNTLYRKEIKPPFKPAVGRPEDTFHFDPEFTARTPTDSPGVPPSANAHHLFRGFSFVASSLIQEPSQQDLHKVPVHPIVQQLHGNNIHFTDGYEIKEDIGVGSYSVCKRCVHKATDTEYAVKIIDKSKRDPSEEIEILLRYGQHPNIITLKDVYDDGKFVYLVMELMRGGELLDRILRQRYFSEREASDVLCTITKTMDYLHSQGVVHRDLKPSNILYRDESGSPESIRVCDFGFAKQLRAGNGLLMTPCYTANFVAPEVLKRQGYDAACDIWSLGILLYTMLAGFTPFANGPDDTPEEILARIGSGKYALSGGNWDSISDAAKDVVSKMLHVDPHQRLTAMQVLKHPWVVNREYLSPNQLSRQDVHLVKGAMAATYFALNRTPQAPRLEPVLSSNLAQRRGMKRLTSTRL
Test [9] deals with Ribosomal protein S6 kinase alpha-1 (Homo sapiens, UniProt Q15418). Briefly: Competitive binding affinity to RPS6KA1 kinase domain 2 (unknown origin) at 10 uM in presence of ATP relative to control.
Chain of Ribosomal protein S6 kinase alpha-1 (Q15418 whole entry, the tested form may be a part): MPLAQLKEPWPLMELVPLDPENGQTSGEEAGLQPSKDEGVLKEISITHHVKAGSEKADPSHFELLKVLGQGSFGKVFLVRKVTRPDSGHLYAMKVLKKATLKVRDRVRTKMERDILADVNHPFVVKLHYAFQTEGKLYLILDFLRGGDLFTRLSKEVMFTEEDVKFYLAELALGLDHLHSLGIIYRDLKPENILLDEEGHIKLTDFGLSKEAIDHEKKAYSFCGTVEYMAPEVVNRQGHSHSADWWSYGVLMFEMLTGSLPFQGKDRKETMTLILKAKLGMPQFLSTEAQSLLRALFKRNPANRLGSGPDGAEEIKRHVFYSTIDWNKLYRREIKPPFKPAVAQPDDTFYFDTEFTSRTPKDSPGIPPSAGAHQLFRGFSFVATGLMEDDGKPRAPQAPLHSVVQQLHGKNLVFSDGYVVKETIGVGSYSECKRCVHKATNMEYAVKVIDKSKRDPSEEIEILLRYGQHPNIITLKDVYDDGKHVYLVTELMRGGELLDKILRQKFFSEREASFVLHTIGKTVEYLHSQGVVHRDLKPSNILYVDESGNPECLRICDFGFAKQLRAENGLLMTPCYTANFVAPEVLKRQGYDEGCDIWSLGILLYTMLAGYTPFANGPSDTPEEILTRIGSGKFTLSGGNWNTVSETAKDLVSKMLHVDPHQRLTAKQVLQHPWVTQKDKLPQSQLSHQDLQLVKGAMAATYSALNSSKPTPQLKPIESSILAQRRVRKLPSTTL

From ChEMBL document CHEMBL2424622, “Development of amino-pyrimidine inhibitors of c-Jun N-terminal kinase (JNK): kinase profiling guided optimization of a 1,2,3-benzotriazole lead” (Bioorg Med Chem Lett, 2013) come the findings set out here.

Usually IC50 stands for the concentration that inhibits the measured activity by half. For orientation: inhibition means the share of the control response that was lost under treatment.

Chain of MAP kinase-interacting serine/threonine-protein kinase 1 (Q9BUB5 whole entry, looked up): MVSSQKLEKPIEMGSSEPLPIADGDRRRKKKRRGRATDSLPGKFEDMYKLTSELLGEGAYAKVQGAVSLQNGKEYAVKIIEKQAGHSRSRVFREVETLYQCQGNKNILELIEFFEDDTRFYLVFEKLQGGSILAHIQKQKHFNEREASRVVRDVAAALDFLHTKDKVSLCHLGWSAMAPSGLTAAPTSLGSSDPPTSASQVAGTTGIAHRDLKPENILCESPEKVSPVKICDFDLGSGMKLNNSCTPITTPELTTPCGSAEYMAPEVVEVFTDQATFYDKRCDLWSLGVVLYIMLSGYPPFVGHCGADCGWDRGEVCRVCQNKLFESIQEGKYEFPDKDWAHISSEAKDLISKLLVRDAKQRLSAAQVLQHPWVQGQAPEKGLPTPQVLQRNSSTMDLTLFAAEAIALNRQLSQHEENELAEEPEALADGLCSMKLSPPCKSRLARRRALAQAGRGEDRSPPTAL
Chain of Mast/stem cell growth factor receptor Kit (Homo sapiens), P10721 [D816V] (P10721 whole entry D816V): as the sequence (P10721 whole entry V559D/V654A) above, with D559V, A654V, D816V counted along it

For `O=C([C@H]1CC[C@H](Nc2nccc(-n3nnc4ccccc43)n2)CC1)N1CCOCC1`, the IC50 in the test on HCT-116 was 20000 nM.

For the molecule `CS(=O)(=O)CCCOc1cccc2c1ccn2-c1ccnc(N[C@H]2CC[C@H](C(=O)N3CCC(O)CC3)CC2)n1`, the inhibition in test [1] is more than 85%.

For the molecule `O[C@H]1CC[C@H](Nc2nccc(-n3ccc4ccccc43)n2)CC1`, the inhibition in test [1] is less than 50%; in test [2] it was 64%; in [3] it was less than 50%; in test [4], less than 50%; in test [5], less than 50%; in [6], less than 50%. In addition, the inhibition in [7] was less than 50%; in test [8], less than 50%; in test [9], 95%.

In the case of `O[C@H]1CC[C@H](Nc2nccc(-n3ncc4ccccc43)n2)CC1`, the inhibition was 70% in test [1]; 87% in test [2]; 63% in test [3]; less than 50% in test [4]; less than 50% in test [5]; less than 50% in test [6]. Also, the inhibition in [7] was less than 50%; in [8], less than 50%; in test [9], 100%.

As for `O[C@H]1CC[C@H](Nc2nccc(-c3n[nH]c4ccccc34)n2)CC1`, the inhibition in test [2] turned out to be 82%; in test [3], 94%.

Consider `N[C@H]1CC[C@H](Nc2nccc(-n3nnc4ccccc43)n2)CC1`, for which, in the test with HCT-116, the IC50 turned out to be 770 nM.

Consider `O[C@H]1CC[C@H](Nc2nccc(-n3nnc4ccccc43)n2)CC1`, for which the inhibition is 97% in [1]; 67% in test [2]; 98% in test [3]; less than 50% in test [4]; less than 50% in [5]; 75% in test [6]. Further, the inhibition in [7] is less than 50%; in test [8], 87%; in test [9] it was 100%. In addition, the IC50 in the test with HCT-116 turned out to be 1200 nM.
